The results in this text go back to ChEMBL document CHEMBL1177835, “A note to the biological activity of benzoxazine derivatives containing the thioxo group” (Eur J Med Chem, 2010).

Each structure is given as a SMILES string. ≈ marks a conversion by molar mass, not a printed value.

The test system of data set [1] is Mycobacterium kansasii. Description: Antimycobacterial activity against Mycobacterium kansasii 6509/96 after 14 days by microdilution method. It is filed as functional. The note with it: 6509/96, 336 h. In outline:
(§1)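 Dilution micromethod for MIC; compounds added to medium as DMSO solutions. Each strain also inoculated onto Löwenstein–Jensen medium to control inoculum sterility and growth. Strain 6509/96 is a clinical isolate; CNCTC strains from the Czech national type culture collection.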

The subject of data set [2] is Mycobacterium avium. The data set is described as follows: Antimycobacterial activity against Mycobacterium avium CNCTC My 330/88 after 21 days by microdilution method. In kind it is functional. The note with it: CNCTC My 330/88, 504 h. In outline: (§2)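 MIC determined by a dilution micromethod. Strains came from the Czech National Collection of Type Cultures, Prague. Compounds were added to the medium as DMSO solutions. Each inoculum was also plated in parallel on Löwenstein–Jensen medium to check its sterility and growth. The M. avium strain is identical with ATCC 25291 and resistant to INH.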

Data set [3] relates to Mycobacterium avium. The data set is described as follows: Antimycobacterial activity against Mycobacterium avium CNCTC My 330/88 after 14 days by microdilution method. It is filed as functional. The note with it: CNCTC My 330/88, 336 h. In outline: as §2
A general note: Dilution methods test growth across graded concentrations, often in twofold steps.

Data set [4] relates to Mycobacterium tuberculosis. The data set is described as follows: Antimycobacterial activity against Mycobacterium tuberculosis CNCTC My 331/88 after 21 days by microdilution method. It is filed as functional. The note with it: CNCTC My 331/88, 504 h. In outline: as §2
In data set [5] the test system is Mycobacterium kansasii. Description: Antimycobacterial activity against Mycobacterium kansasii CNCTC My 235/80 after 21 days by microdilution method. It is filed as functional. The note with it: CNCTC My 235/80, 504 h. In outline:
as §1

The subject of data set [6] is Mycobacterium tuberculosis. Description: Antimycobacterial activity against Mycobacterium tuberculosis CNCTC My 331/88 after 14 days by microdilution method. In kind it is functional. The settings on record: CNCTC My 331/88, 336 h. In outline:
as §2

Data set [7] relates to Mycobacterium kansasii. Description: Antimycobacterial activity against Mycobacterium kansasii 6509/96 after 21 days by microdilution method. In kind it is functional. The note with it: 6509/96, 504 h. In outline:
as §1

Data set [8] relates to Mycobacterium kansasii. Description: Antimycobacterial activity against Mycobacterium kansasii CNCTC My 235/80 after 14 days by microdilution method. In kind it is functional. The settings on record: CNCTC My 235/80, 336 h. In outline: as §1
Data set [9] deals with K562. Description: Antiproliferative activity against human K562 cells after 72 hrs by celltiter-blue assay. In kind it is functional, cell-based. In outline: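 K-562 grown in RPMI 1640 with ultraglutamine, gentamicin, 10% heat-inactivated FBS at 37 °C; about 10,000 cells/well. Compounds dissolved in DMSO and diluted in DMEM, incubated 72 h at 37 °C, 5% CO2. Viability read by CellTiter-Blue resazurin reduction. GI50 taken where the dose-response curve crosses 50% of untreated control.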
(In general: Resazurin is reduced to fluorescent resorufin, in cell work by metabolically active cells.)

In data set [10] the test system is HUVEC. The data set is described as follows: Antiproliferative activity against HUVEC after 72 hrs by using methylene blue staining. In kind it is cell-based. The note with it: human. In outline:
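HUVEC in culture medium with ultraglutamine, gentamicin, 10% heat-inactivated FBS, 37 °C. Harvested in log phase by trypsinization; about 10,000 cells/well. Compounds in DMSO, diluted in DMEM, incubated 72 h at 37 °C, 5% CO2. Cells then glutaraldehyde-fixed, stained with 0.05% methylene blue for 15 min, eluted with 0.33 N HCl, OD 660 nm. GI50 taken at 50% intersection versus untreated control.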

Data set [11] concerns HeLa. The data set is described as follows: Cytotoxicity against human HeLa cells after 72 hrs by using methylene blue staining. In kind it is functional, cell-based. In outline: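 HeLa cells in RPMI 1640 with supplements, preincubated 48 h without compound. Compound dilutions were then applied to subconfluent monolayers for 72 h at 37 °C, 5% CO2. Cells were glutaraldehyde-fixed, stained with 0.05% methylene blue, eluted with 0.33 N HCl and read at OD 660 nm. CC50 taken at 50% intersection versus negative control.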

Regarding `S=c1oc2ccc(Br)cc2c(=S)n1Cc1ccccc1`, the MIC (in general, the least concentration at which growth counts as inhibited) was determined as 4 µM (≈ 1.46 µg/mL) in data set [1]; 8 µM (≈ 2.91 µg/mL) in data set [2]; 8 µM (≈ 2.91 µg/mL) in data set [3]; 2 µM (≈ 0.729 µg/mL) in data set [4]; 8 µM (≈ 2.91 µg/mL) in [5]; 1 µM (≈ 0.364 µg/mL) in [6]. Moreover, the MIC in data set [7] and in [8] was 8 µM (≈ 2.91 µg/mL) each time.
With `S=c1oc2ccccc2c(=S)n1Cc1ccc(Cl)c(Cl)c1`, the MIC came out at 4 µM (≈ 1.42 µg/mL) in data set [1]; 0.5 µM (≈ 0.177 µg/mL) in data set [2]; 0.5 µM (≈ 0.177 µg/mL) in data set [3]; 2 µM (≈ 0.709 µg/mL) in [4]; 4 µM (≈ 1.42 µg/mL) in data set [5]; 1 µM (≈ 0.354 µg/mL) in [6]. Further, the MIC in data set [7] and in data set [8] was 4 µM (≈ 1.42 µg/mL) in each case.
Take `O=c1oc2c(Cl)cc(Cl)cc2c(=O)n1Cc1ccc(Cl)c(Cl)c1`: the MIC in data set [1] came out at 125 µM (≈ 48.9 µg/mL); in data set [2] it was 125 µM (≈ 48.9 µg/mL); in data set [3], 125 µM (≈ 48.9 µg/mL); in data set [4], 125 µM (≈ 48.9 µg/mL); in data set [5], 125 µM (≈ 48.9 µg/mL); in [6], 62.5 µM (≈ 24.4 µg/mL). The MIC in [7] and in [8] was 125 µM (≈ 48.9 µg/mL) in each case. The Activity result in data set [9], in [10] and in data set [11] was “Toxic” in each case.
Turning to `S=c1oc2ccc(Cl)cc2c(=S)n1Cc1ccc(Cl)c(Cl)c1`, the MIC in data set [1] came out at 32 µM (≈ 12.4 µg/mL); in data set [2], 32 µM (≈ 12.4 µg/mL); in [3] it was 16 µM (≈ 6.22 µg/mL); in data set [4], 8 µM (≈ 3.11 µg/mL); in [5], 32 µM (≈ 12.4 µg/mL); in data set [6] it was 4 µM (≈ 1.55 µg/mL). The MIC in data set [7] and in data set [8] was 32 µM (≈ 12.4 µg/mL) throughout.
As for `O=c1oc2c(Cl)cc(Cl)cc2c(=S)n1Cc1ccc(Cl)c(Cl)c1`, the MIC in data set [1] worked out at 16 µM (≈ 6.51 µg/mL); in data set [2] it was 4 µM (≈ 1.63 µg/mL); in [3], 4 µM (≈ 1.63 µg/mL); in [4], 2 µM (≈ 0.814 µg/mL); in data set [5] it was 16 µM (≈ 6.51 µg/mL); in data set [6], 2 µM (≈ 0.814 µg/mL). The MIC in data set [7] and in data set [8] was 16 µM (≈ 6.51 µg/mL) each time. The Activity entry in [9], in data set [10] and in data set [11] was “Toxic” throughout.
Regarding `O=c1oc2ccc(Br)cc2c(=O)n1Cc1ccc(Cl)c(Cl)c1`, the MIC in [1] was found to be 62.5 µM (≈ 25.1 µg/mL); in data set [2] it was 32 µM (≈ 12.8 µg/mL); in data set [3], 32 µM (≈ 12.8 µg/mL); in [4] it was 32 µM (≈ 12.8 µg/mL); in data set [5], 62.5 µM (≈ 25.1 µg/mL); in data set [6], 32 µM (≈ 12.8 µg/mL). The MIC in data set [7] and in data set [8] was 62.5 µM (≈ 25.1 µg/mL) in each case. Also, the Activity entry in data set [9], in data set [10] and in data set [11] was “Toxic” each time.
In the case of `O=c1oc2ccc(Cl)cc2c(=S)n1Cc1ccc(F)cc1`, the MIC in data set [1] is 4 µM (≈ 1.29 µg/mL); in [2], 4 µM (≈ 1.29 µg/mL); in [3] it was 4 µM (≈ 1.29 µg/mL); in [4] it was 1 µM (≈ 0.322 µg/mL); in [5], 8 µM (≈ 2.57 µg/mL); in data set [6], 1 µM (≈ 0.322 µg/mL). Further, the MIC in data set [7] and in [8] was 4 µM (≈ 1.29 µg/mL) each time. For the same molecule, the Activity result in [9], in data set [10] and in data set [11] was “Toxic” throughout.
As to `Fc1ccc(Cn2c(=S)oc3ccc(Cl)cc3c2=S)cc1`, the MIC in data set [1] was determined as 8 µM (≈ 2.7 µg/mL); in [2], 16 µM (≈ 5.41 µg/mL); in data set [3], 8 µM (≈ 2.7 µg/mL); in data set [4], 2 µM (≈ 0.676 µg/mL); in data set [5], 16 µM (≈ 5.41 µg/mL); in data set [6], 1 µM (≈ 0.338 µg/mL). Besides, the MIC in [7] came out at 16 µM (≈ 5.41 µg/mL); in data set [8], 8 µM (≈ 2.7 µg/mL).
As for `S=c1oc2c(Cl)cc(Cl)cc2c(=S)n1Cc1ccc(Cl)c(Cl)c1`, the MIC turned out to be 62.5 µM (≈ 26.4 µg/mL) in data set [1]; 62.5 µM (≈ 26.4 µg/mL) in data set [2]; 62.5 µM (≈ 26.4 µg/mL) in data set [3]; 32 µM (≈ 13.5 µg/mL) in data set [4]; 62.5 µM (≈ 26.4 µg/mL) in [5]; 32 µM (≈ 13.5 µg/mL) in data set [6]. Besides, the MIC in data set [7] and in [8] was 62.5 µM (≈ 26.4 µg/mL) throughout.
Consider `NNC(=O)c1ccncc1` [ISONIAZID], for which the MIC was 8 µM (≈ 1.1 µg/mL) in data set [1]; above 250 µM in data set [2]; above 250 µM in data set [3]; 1 µM (≈ 0.137 µg/mL) in data set [4]; above 250 µM in data set [5]; 1 µM (≈ 0.137 µg/mL) in [6]. The MIC in data set [7] was 8 µM (≈ 1.1 µg/mL); in [8] it was above 250 µM.
